Screens as filed in PubChem.
Shown are actives, neighbours in structure and some others; about 1.5% of the full set was active somewhere.
T cell HTS = modulators of CD8 T cell-vesicle binding, primary screen, mouse 2C CD8+ T cells, flow cytometry. 2C CD8+ T cell-vesicle binding; active compounds read low. response (vesicle binding), % at 7 µM. 0.068% of 330,000 active. AID 2052, 2009;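 active = response, share of CD8 T cells binding vesicles, and their 90th percentile fluorescence all below set limits, cut at about 80% in these data, passing the limit was not always enough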;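 note: values below 100% mean blocked vesicle binding to the CD8+ T cells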
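Read-out – percent CD8+ FL2 mean versus row control · System – murine 2C transgenic CD8+ T lymphocytes · Times – 1.5 h cell–vesicle binding at 37 °C, then 20 min icy labelling · Control set – naked vesicles low, QL9 vesicles with vehicle high · Detection – cytometric PE anti-B7-1 and Alexa647 anti-CD8 signals after 1% paraformaldehyde fixation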
LANA-H2A inh = blockers of LANA interaction with H2A/H2B – biochemical, FP readout, HTS, primary screen | Protein LANA1 (Human herpesvirus 8 type P (isolate GK18)), Q9QR71 | cell-free LANA-H2A/H2B peptide, fluorescence polarization | inhibition, % (concentration not given with the values) | 0.6% of 320,000 active | AID 2629, 2010; in the data active = inhibition mostly above about 10%, no sharp cut-off; inactive = mostly below about 6.7%
HDAC3 inhib = HDAC3 deacetylase inhibitors, primary screen, biochemical, fluorescence, cell-free homogeneous; inhibition, % at 8.3 µM; 0.15% of 320,000 active; AID 2718, 2010; Histone deacetylase 3 (Homo sapiens), O15379; recombinant HDAC3, fluorogenic peptide/trypsin coupled; in the data active = inhibition above about 26%, passing the limit was not always enough
Arr AP2 block = inhibitors of beta-arrestin/AP2 binding, primary screen, biochemical, GPCR trafficking, flow cytometry. beta-arrestin 1 C-terminal peptide binding to AP2 beta2-adaptin appendage (human). FITC-arrestin peptide / GST-AP2 beads; AP2 beta2 appendage carries R879A mutation. inhibition, % at 10 µM. 0.31% of 340,000 active. AID 504490, 2011;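 active = inhibition above a set limit, near 3 SD of compounds lacking own fluorescence, cut at about 54% in these data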
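Test system: GST-tagged AP2 beta2-adaptin appendage (R879A) on 4 µm glutathione beads; also added: fluorescein-tagged arrestin peptide at 50 nM final; timing: 12 min plus 1 h, RT; signal: flow cytometry, FL1 (488/535 nm); read-out: percent drop in bead-associated FITC signal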
Pemphigus Ab inh = inhibitors of pemphigus antibody binding to DSG3, primary screen, biochemical, bead-based, flow cytometry, scFv-GFP; Desmoglein-3 (Homo sapiens), P32926; DSG3-coupled beads, scFv-anti-DSG3-GFP binding; active compounds read low; binding (percent of control), % at 10 µM; 0.48% of 310,000 active; AID 588358, 2011;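 active = binding more than 3 SD below its plate's average and above zero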;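 note: hits lower antibody fragment binding to DSG3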
Arr AP2 CP1 = inhibitors of arrestin peptide binding to AP2, confirmation, biochemical, cherry pick 1, flow cytometry beads. shares compounds with Arr AP2 block. AID 504908, 2011. inhibition, % at 10 µM. 2% of 1,300 active. GST-AP2 beads, FITC arrestin peptide binding; GST-fused beta2-adaptin appendage, R879A mutant;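 active = inhibition above a set limit, roughly 3 SD of non-fluorescent compound noise, cut at about 38% in these data; inactive = inhibition at or below that limit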;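 note: loss of bead fluorescence from 50 nM FITC arrestin peptide bound to appendage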
GST-FITC bead = GST-fluorescein capture on glutathione beads, confirmation, artefact control for arrestin-AP2 inhibitor project, biochemical, cherry pick 1, flow cytometry | inhibition, % at 10 µM | 2% of 1,300 active | AID 588338, 2011 | GST-fluorescein binding to GSH beads, fluorescence, counter-screen | shares compounds with Arr AP2 block;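 active = inhibition above 50%, about 3 SD of the inhibition seen with non-fluorescent compounds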;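 note: fluorescein maleimide labelled GST captured on 4 micron glutathione beads; higher means more loss of bead fluorescence from quenching or blocked binding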
Numbers stand for hits; n = inactive; x = not tested or not shown.

SMILES | T cell HTS | LANA-H2A inh | HDAC3 inhib | Arr AP2 block | Pemphigus Ab inh | Arr AP2 CP1 | GST-FITC bead
C/C(=N\NC(=O)Nc1ccccc1)c1ccc2ccccc2c1 | n | n | n | 92.7 | n | n | n
CCCCSc1ncnc2[nH]ncc12 | n | n | n | 64 | n | n | n
Cn1c(CNC(=O)CNC(=O)c2ccccc2)cc(=O)n(C)c1=O | n | n | n | n | n | x | x
CC(C)Cn1c(N)c(C(=O)COC(=O)c2ccccc2Cl)c(=O)n(C)c1=O | n | n | n | n | n | n | n
COc1ccc(CNC(=O)CCNS(=O)(=O)c2ccc(NC(C)=O)cc2)cc1OC | n | n | n | n | x | x | x
COc1ccc(CCC(C)NC2CCCCCCC2)cc1 (stereo not drawn) | n | n | n | 64 | n | n | n
CCN(CC)CCNC(=O)c1nn(-c2ccc(Cl)cc2)c2c1CCc1cc(OC)ccc1-2 | x | x | x | n | n | x | x
CCOc1ccc(C(=O)NC(=S)Nc2ncccc2C)cc1[N+](=O)[O-] | n | n | n | 58 | n | n | n
NC(=O)C1CCN(C2=C(Cl)C(=O)c3ccccc3C2=O)CC1 | n | n | n | 54 | x | 51 | n
COc1cccc(CN2CCNC(=O)C2CC(=O)NCC2CCOCC2)c1 (stereo not drawn) | n | x | x | n | n | x | x
O=C(CCCCCNC(=O)c1ccccc1)N/N=C/c1ccc(O)cc1O | n | n | n | 60 | n | n | n
COC(=O)C1CCN(C(=O)[C@H](C)NC(=O)C2CC(=O)N(c3ccc(F)cc3)C2)CC1 (stereo partly drawn) | n | n | n | n | n | x | x
COc1cc2c(cc1NC(=O)COC(=O)[C@@H](NS(=O)(=O)c1ccccc1)C(C)C)oc1ccccc12 | n | n | n | n | n | x | x
C[C@H](CO)N1C[C@H](C)[C@@H](CN(C)C)Oc2c(NC(=O)Cc3ccccc3)cccc2C1=O | n | x | x | n | n | x | x
O=C(CCCC(=O)Nc1cccnc1)Nc1cccnc1 | n | n | n | 82 | n | n | x
C=CCn1c(O)c2ccc(C(=O)N=NC(=O)c3ccc(F)cc3)cc2c1O | n | n | n | n | n | x | x
COc1ccccc1/C=C1/SC(=O)N(CCC(=O)Nc2ccc(S(=O)(=O)Nc3nccs3)cc2)C1=O | n | n | n | 61 | n | n | n
COc1ccc(-c2csc3ncnc(N4CCN(c5ccccc5O)CC4)c23)cc1 | n | n | n | 55.8 | n | n | n
CCc1nnc(NC(=O)CN2CCN(Cc3ccccc3Cl)CC2)s1 | n | n | n | n | n | x | x
Cc1ccc(C)c(C(=O)COC(=O)C2CCN(c3ccc(C(F)(F)F)cn3)CC2)c1 | n | n | n | n | n | x | x
COc1ccc(N2CCCC2)c(NC(=O)c2ccc(Br)o2)c1 | n | n | n | 64 | n | n | n
Cn1c(N)c(C(=O)COC(=O)c2cccs2)c(=O)n(C)c1=O | n | n | n | n | n | n | n
CCS(=O)(=O)N1Cc2ccccc2CC1C(=O)N(C)CC(=O)Nc1ccc(OC)cc1 (stereo not drawn) | n | n | n | n | x | x | x
O=C(CCn1nc(-c2ccc(Cl)cc2)ccc1=O)NCc1ccccn1 | n | n | n | 79.0 | n | n | n
CCc1ccc(C(=O)OCC(=O)c2c(N)n(CC(C)C)c(=O)n(C)c2=O)cc1 | n | n | n | n | n | n | n
CC1(C)Cc2c(sc3c2c(=O)n(Cc2ccccc2)c2nncn32)CO1 | x | x | x | 62 | n | n | n
COc1cc2c(cc1NC(=O)Cc1ccc(C)cc1)oc1ccccc12 | n | n | n | n | n | n | n
Cc1ccc(NC(=O)c2cccnc2)cc1S(=O)(=O)N1CCOCC1 | n | n | n | n | n | n | n
